According to ChEMBL document CHEMBL1137007, “Synthesis of 4-substituted pyrido[2,3-d]pyrimidin-4(1H)-one as analgesic and anti-inflammatory agents” (Bioorg Med Chem Lett, 2009):

Legend:
Rattus norvegicus [1] = assay: Antiinflammatory activity in rat assessed as inhibition of carrageenan-induced paw oedema at 10 mg/kg, po after 3 hrs; assay type: functional; set-up: scale not given: the % may be the effect or the level left
Summary of the method: (§1)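 Rats, six per group, were dosed orally (10 or 20 mg/kg, suspension in 1% carboxymethyl cellulose) before carrageenan paw injection. Paw volume was read by mercury-displacement plethysmography just before and 30 min, 1, 2 and 3 h after carrageenan. %inhibition = 100[1 − (a − x)/(b − y)], with the test group's pre/post volumes set against the vehicle control group's. Reported as mean ± SEM (n = 6) with ANOVA.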

Mus musculus [2] = assay: Analgesic activity in Wister albino mice at 10 mg/kg, po after 1 hr by tail-flick test
Mus musculus [3] = assay: Analgesic activity in Wister albino mice at 10 mg/kg, po after 3 hrs by tail-flick test
Rattus norvegicus [4] = assay: Antiinflammatory activity in rat assessed as inhibition of carrageenan-induced paw oedema at 20 mg/kg, po after 2 hrs; assay type: functional; set-up: scale not given: the % may be the effect or the level left; summary of the method: as §1
Rattus norvegicus [5] = assay: Antiinflammatory activity in rat assessed as inhibition of carrageenan-induced paw oedema at 10 mg/kg, po after 2 hrs; assay type: functional; set-up: scale not given: the % may be the effect or the level left; summary of the method: as §1
Rattus norvegicus [6] = assay: Toxicity in Wistar albino rat assessed as ulcer index at 20 mg/kg, ip administered once daily for 3 days; assay type: organism-based; set-up: dose 20 mg/kg, route intraperitoneal; conditions: in vivo, 72 h
Summary of the method: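 Wistar albino rats of either sex (150–200 g), six per group, housed at 25 °C, 45–55% RH, 12-h light/dark cycle and acclimatized one week. Dosing was intraperitoneal as a suspension in 10% v/v Tween-80, with a vehicle-only control group. Animals were fasted 36 h, then pylorus-ligated (Shay method) on day 4 and sacrificed 4 h later for ulcer index. Values are mean ± SEM (n = 6), analysed by one-way ANOVA.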

Mus musculus [7] = assay: Analgesic activity in Wister albino mice at 20 mg/kg, po after 1 hr by tail-flick test
Mus musculus [8] = assay: Analgesic activity in Wister albino mice at 20 mg/kg, po after 30 mins by tail-flick test
Mus musculus [9] = assay: Analgesic activity in Wister albino mice at 10 mg/kg, po after 30 mins by tail-flick test
Mus musculus [10] = assay: Analgesic activity in Wister albino mice at 10 mg/kg, po after 2 hrs by tail-flick test
Mus musculus [11] = assay: Analgesic activity in Wister albino mice at 20 mg/kg, po after 3 hrs by tail-flick test
Mus musculus [12] = assay: Analgesic activity in Wister albino mice at 20 mg/kg, po after 2 hrs by tail-flick test
Rattus norvegicus [13] = assay: Antiinflammatory activity in rat assessed as inhibition of carrageenan-induced paw oedema at 20 mg/kg, po after 3 hrs; assay type: functional; set-up: scale not given: the % may be the effect or the level left; summary of the method: as §1
Rattus norvegicus [14] = assay: Antiinflammatory activity in rat assessed as inhibition of carrageenan-induced paw oedema at 10 mg/kg, po after 30 mins; assay type: functional; set-up: scale not given: the % may be the effect or the level left; summary of the method: as §1
Rattus norvegicus [15] = assay: Antiinflammatory activity in rat assessed as inhibition of carrageenan-induced paw oedema at 20 mg/kg, po after 30 mins; assay type: functional; set-up: scale not given: the % may be the effect or the level left; summary of the method: as §1
Rattus norvegicus [16] = assay: Antiinflammatory activity in rat assessed as inhibition of carrageenan-induced paw oedema at 10 mg/kg, po after 1 hr; assay type: functional; set-up: scale not given: the % may be the effect or the level left; summary of the method: as §1
Rattus norvegicus [17] = assay: Antiinflammatory activity in rat assessed as inhibition of carrageenan-induced paw oedema at 20 mg/kg, po after 1 hr; assay type: functional; set-up: scale not given: the % may be the effect or the level left; summary of the method: as §1

Structure (SMILES)	Activity (Rattus norvegicus [1]) [%]	Activity (Mus musculus [2]) [%]	Activity (Mus musculus [3]) [%]	Activity (Rattus norvegicus [4]) [%]	Activity (Rattus norvegicus [5]) [%]	UI (Rattus norvegicus [6])	Activity (Mus musculus [7]) [%]	Activity (Mus musculus [8]) [%]	Activity (Mus musculus [9]) [%]	Activity (Mus musculus [10]) [%]	Activity (Mus musculus [11]) [%]	Activity (Mus musculus [12]) [%]	Activity (Rattus norvegicus [13]) [%]	Activity (Rattus norvegicus [14]) [%]	Activity (Rattus norvegicus [15]) [%]	Activity (Rattus norvegicus [16]) [%]	Activity (Rattus norvegicus [17]) [%]
Nc1nc(=O)[nH]c2nc3[nH]c(=S)[nH]c(=O)c3c(-c3ccc(N4CCCCC4)cc3)c12	29	43	33	48	43	0.72	51	48	39	46	44	53	35	33	40	39	46
CN1CCN(c2ccc(-c3c4c(=O)[nH]c(=S)[nH]c4nc4[nH]c(=S)sc(=N)c34)cc2)CC1	22	35	29	46	37	0.85	46	42	32	38	38	49	31	31	39	32	40
Nc1nc(=S)[nH]c2nc3[nH]c(=S)[nH]c(=O)c3c(-c3ccc(N4CCOCC4)cc3)c12	29	45	33	49	43	0.67	49	48	42	49	46	55	38	33	39	40	46
Cc1nc2nc3[nH]c(=S)[nH]c(=O)c3c(-c3ccc(N4CCCCC4)cc3)c2c(=O)[nH]1	26	43	35	41	34	0.9	56	48	37	48	42	56	34	29	36	33	39
O=c1[nH]cnc2nc3[nH]c(=S)[nH]c(=O)c3c(-c3ccc(N4CCOCC4)cc3)c12	29	38	29	46	38	0.86	47	44	30	45	36	53	36	31	39	36	42
Nc1ncnc2nc3[nH]c(=S)[nH]c(=O)c3c(-c3ccc(N4CCOCC4)cc3)c12	30	43	27	49	42	0.7	57	55	38	46	36	58	38	35	43	40	47
CN1CCN(c2ccc(-c3c4c(N)ncnc4nc4[nH]c(=S)[nH]c(=O)c34)cc2)CC1	31	43	36	50	38	0.69	58	50	39	45	43	58	38	35	43	37	48
